Published values collected from several papers.
Lines come from different studies, so protocols differ.
Target: Mitogen-activated protein kinase kinase kinase kinase 4 (MAP4K4, Homo sapiens, UniProt O95819)

O=C(NS(=O)(=O)c1ccc(NCC2CCOCC2)c([N+](=O)[O-])c1)c1ccc(N2CCN(Cc3ccc(C(F)(F)F)cc3-c3ccc(Cl)cc3)CC2)cc1Oc1cnc2[nH]ccc2c1 — remaining binding (cell-free assay, competition with immobilised ligand; 1 µM): 95%
O=C(NCCCN1CCOCC1)c1ccc(Nc2ncc(Cl)c(-c3ccc(Cl)s3)n2)cc1 — remaining binding (binding, competition with immobilised ligand; 1 µM): 67%
CC1CCCN1c1nccc(-c2cnn3ncccc23)n1 (stereo not drawn) — remaining binding (binding; 1 µM): 100%
C=CC(=O)N1CCC(C(=O)NCC(=O)N2CCN(c3nc(-c4cnc(N)nc4C(F)F)nc(N4CCOCC4)n3)CC2)CC1 — remaining binding (binding, competition with immobilised ligand; 1 µM): 80%
O=C(Nc1c[nH]nc1C(=O)NC1CCNCC1)c1cc(F)cc(F)c1 — remaining binding (binding, competition with immobilised ligand; 1 µM): 100%
CN(C)c1nccc(-c2cnn3ncccc23)n1 — remaining binding (binding; 1 µM): 87%
FC(F)(F)Oc1cccc(-c2cnc3ccc(-c4ccncc4)nn23)c1 — remaining binding (cell-free assay, competition with immobilised ligand; 5 µM): 49%
CCN1CCN(Cc2ccc(C(=O)Nc3ccc(C)c(Oc4ccc5c(c4)CC(=O)N5)c3)cc2C(F)(F)F)CC1 — remaining binding (binding, competition with immobilised ligand; 1 µM): 88%
CCCOc1ccc([C@H]2[C@H](C(=O)O)[C@@H](c3ccc4c(c3)OCO4)CN2CC(=O)Nc2c(CC)cccc2CC)cc1 — remaining binding (cell-free assay, competition with immobilised ligand; 1 µM): 90%
COc1ncc2cc3ccccc3nc2c1C#N — remaining binding (cell-free assay, competition with immobilised ligand; 5 µM): 91%
O=C(c1ccc(Nc2ncc(Cl)c(-c3cc4ccccc4s3)n2)cc1)N1CCC(N2CCCC2)CC1 — remaining binding (binding, competition with immobilised ligand; 1 µM): 34%
C[C@H](c1cccc(C#N)c1)n1cc(Cl)cc(C(N)=O)c1=N — remaining binding (cell-free assay, competition with immobilised ligand; 1 µM): 100%
N[C@H]1CCN(c2nccc(-c3cnn4ncccc34)n2)C1 — remaining binding (binding; 1 µM): 100%
CCc1ccccc1C(=O)Nc1n[nH]c2c(C)c(F)c(C3C(C#N)=C(C)N(C)C(C)=C3C#N)cc12 — remaining binding (cell-free assay, competition with immobilised ligand; 1 µM): 100%
CN(C)c1ncc(F)c(-c2cnn3ncccc23)n1 — remaining binding (binding; 1 µM): 100%
CNC(=O)[C@@H]1CC[C@@H](n2c(-c3ccc4cnccc4c3)nc3ccc(C(=O)NCc4cccc(C(N)=O)c4)cc32)C1 — remaining binding (binding, competition with immobilised ligand; 1 µM): 100%
O=C(c1ccc(Nc2ncc(Cl)c(-c3ccc(Cl)s3)n2)cc1)N1CCC(N2CCCC2)CC1 — remaining binding (binding, competition with immobilised ligand; 1 µM): 26%
COc1ccnn2ncc(-c3ccnc(N(C)C)n3)c12 — remaining binding (binding; 1 µM): 93%
CN(C)c1ncnc(-c2ccc3nc(Nc4cc(CN5CCN(C(=O)CC(F)(F)F)CC5)ccn4)[nH]c3c2)c1Cl — remaining binding (cell-free assay, competition with immobilised ligand; 1 µM): 100%
F[C@@H]1CCN(c2nccc(-c3cnn4ncccc34)n2)C1 — remaining binding (binding; 1 µM): 76%
O=C1CCc2cc(Nc3cc(OC4CCOCC4)c([N+](=O)[O-])cc3Cl)ccc2N1 — remaining binding (cell-free assay, competition with immobilised ligand; 1 µM): 100%
